The values that follow come from article PMC8892681 (ACS Omega, 2022).

The subject of data set [1] is VREfm. The data set is described as follows: MIC by broth microdilution against E. faecium. Type of data set: cell-based, Enterococcus faecium. Particulars: for fold loss in activity against E. faecium: compared with analogue 1.
A further data set concerns Caco-2 cell monolayers. The data set is described as follows: Caco-2 cell permeability. The class given is in vitro ADME. For orientation: Caco-2 cells form a polarised layer with tight junctions and transporters.
Data set [2] in a line: Pharmacokinetics and urinary/faecal recovery after oral administration in rats. The class given is in vivo, Sprague Dawley rats. Particulars: 30 mg/kg; for AUC(0-inf) / Cmax / Tmax / half-life: male, Sprague Dawley, rat, plasma, po; for % dose in urine (0–48 h): unchanged compound, male Sprague Dawley rats, oral, mean ± SD n = 3.
The next data set in a line: Caco-2 cell permeability. To be noted: human, Caco-2, pH 7.4. The class given is in vitro ADME.
Another data set relates to C. difficile. The data set is described as follows: MIC by broth microdilution against C. difficile. The class given is cell-based, Clostridioides difficile.
For data set [3], the system named is VREfm. Particulars: range of clinically relevant E. faecium strains; cited from earlier work.
In data set [4] the test system is E. faecium strain Aus0085. The data set is described as follows: Time-kill assay against E. faecium. Type of data set: cell-based, Enterococcus faecium.
Another data set deals with HepG2. Particulars: cited from earlier work.
For data set [5], the system named is human erythrocytes. Particulars: cited from earlier work.
For data set [6], the system named is C. difficile strain EDN0008. The data set is described as follows: Time-kill assay against C. difficile. The class given is cell-based, Clostridioides difficile.
Data set [7] concerns human erythrocytes. The data set is described as follows: Haemolysis assay. Type of data set: cell-based. Particulars: 1 h, 37 °C. The method in brief: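 Human whole blood collected in K2-EDTA and pelleted at 500 g for 5 min. RBCs washed twice in saline and once in PBS, then diluted 1:50 in PBS. Test compound made at 20× in DMSO and added 1:20 (final 0.125−128 mg/L). Incubated 1 h at 37 °C. Controls were DMSO vehicle and 1% (v/v) Triton X-100. After centrifugation at 500g, supernatant A450 was read. Three biological replicates.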

[8] abbreviates: exposure to 4 μg/mL, up to 48 h.

“Also recorded” adds a separate entry of the source. Like-named read-outs stand apart in the source and are kept apart here.

The term AUC(0-inf) denotes the area under the concentration-time curve extrapolated to infinity. High values mean high exposure, low ones low exposure. As usually defined, the Cmax is the peak of the concentration-time curve. Usually Tmax stands for the time from dosing to the highest level. For orientation: Papp A→B means the apparent permeability from the apical to the basolateral side of a cell layer. Low readings indicate slow passage, high ones fast passage. One may read the Papp B→A as how fast a substance crosses the layer from the basolateral side. By efflux ratio is commonly meant the permeability from basolateral to apical divided by that in the opposite direction, in the common usage.

`Cl.NCCc1ccccc1Oc1ccc(-c2noc(-c3ccc(O)cc3)n2)cc1` [15b, 4-(3-(4-(2-(2-Aminoethyl)phenoxy)phenyl)-1,2,4-oxadiazol-5-yl)phenol Hydrochloride]: the “fold loss in activity against E. faecium” value with VREfm [1] came out at 4 fold.
In the case of `C[N+](C)(C)CCc1ccc(Oc2ccc(-c3noc(-c4ccc(O)cc4)n3)cc2)cc1.[I-]` [26a, 2-(4-(4-(5-(4-Hydroxyphenyl)-1,2,4-oxadiazol-3-yl)phenoxy)phenyl)-N,N,N-trimethylethan-1-aminium Iodide], the “permeability across Caco-2 cell monolayer (in words)” value in the data set with Caco-2 cell monolayers (not detected in acceptor chamber, fully recovered in donor chamber) is on record as “complete impermeability; also recorded: no detectable permeability”. Besides, in the data set with VREfm [1] (compared with the primary amine 15e), the “fold decrease in activity against E. faecium” value came to 2 fold. Further, in [2], the AUC(0-inf) was found to be 0.28 ± 0.27 µM·h, the Cmax amounted to 39 ± 46 nM, the Tmax was 2.8 ± 2 h and the half-life is 5.3 ± 2.1 h. Also, the “% dose in urine (0–48 h)” value in data set [2] was 0.06 ± 0.03%.
For the molecule `Cl.NCc1ccccc1Oc1ccc(-c2noc(-c3ccc(O)cc3)n2)cc1` [15a, 4-(3-(4-(2-(Aminomethyl)phenoxy)phenyl)-1,2,4-oxadiazol-5-yl)phenol Hydrochloride], the “fold loss in activity against E. faecium” value in the data set with VREfm [1] came to 4 fold.
In the case of `COC(=O)c1ccccc1-c1c2ccc(=N)cc-2oc2cc(N)ccc12` [rhodamine 123], in “Caco-2 cell permeability”, the Papp A→B at 120 min came to 1.6 ± 0.13 ×10⁻⁶ cm/s, the Papp B→A at 120 min came to 12 ± 2.7 ×10⁻⁶ cm/s and the efflux ratio at 120 min worked out at 7.3.
lucifer yellow: in the data set with Caco-2 cell monolayers (low permeability marker, acceptor solution), the Papp was < 1 10^–6 cm/s.
As for `CC(CN)c1ccc(Oc2ccc(-c3noc(-c4ccc(O)cc4)n3)cc2)cc1.Cl` (racemic) [15f, (RS)-4-(3-(4-(4-(1-Aminopropan-2-yl)phenoxy)phenyl)-1,2,4-oxadiazol-5-yl)phenol Hydrochloride], the “fold loss in potency against C. difficile” value with C. difficile (compared with the ethyl linker 15e) is 5 fold.
In the case of `Cl.NCc1ccc(Oc2ccc(-c3noc(-c4ccc(O)cc4)n3)cc2)cc1` [15d, 4-(3-(4-(4-(Aminomethyl)phenoxy)phenyl)-1,2,4-oxadiazol-5-yl)phenol Hydrochloride], the “fold loss in activity against E. faecium” value in the data set with VREfm [1] is reported as 2 fold.
In the case of `Cl.NCCCc1ccc(Oc2ccc(-c3noc(-c4ccc(O)cc4)n3)cc2)cc1` [15h, 4-(3-(4-(4-(3-Aminopropyl)phenoxy)phenyl)-1,2,4-oxadiazol-5-yl)phenol Hydrochloride], the “fold increase in activity against E. faecium” value in the data set with VREfm [1] (propylamine versus ethylamine linker (15e)) came out at 2 fold.
Regarding `Oc1ccc(-c2nc(-c3ccc(Oc4ccccc4)cc3)no2)cc1` [compound 1, 4-(3-(4-Phenoxyphenyl)-1,2,4-oxadiazol-5-yl)phenol], in the data set on VREfm [3], the “E. faecium MIC90” value was 2 µg/mL. Also, the entries for the “time to 100% kill of VREfm” value in data set [4] (4 μg/mL) and in [4] (8 μg/mL (2× MIC of 15e)) were not above 24 h and not above 1 h, respectively. For the same molecule, the figures for the “regrowth of VREfm in time-kill assay” value in [4] (setting [8]) and in [4] (exposure to 8 μg/mL) were “rebounding growth of VREfm was observed after 48 h” and “no rebounding growth observed”, respectively. The HepG2 viability entry with HepG2 (at concentrations higher than 2 μg/mL) is reported as “reduced viability”. In addition, in the data set with HepG2 (at the E. faecium MIC90 (2 μg/mL)), the “toxicity against HepG2” value is on record as “not toxic”. Moreover, the “concentration leading to haemolysis in human erythrocytes” value with human erythrocytes [5] was more than 64 µg/mL. Also, the “killing activity in time-kill assay” value in [6] is recorded as “rapid bactericidal activity”.
Consider `Cl.NCCc1ccc(Oc2ccc(-c3noc(-c4ccc(O)cc4)n3)cc2)cc1` [15e, 4-(3-(4-(4-(2-Aminoethyl)phenoxy)phenyl)-1,2,4-oxadiazol-5-yl)phenol Hydrochloride], for which the “time to 100% kill of VREfm” value in data set [4] (4 μg/mL) was not above 24 h. Further, the “time to 100% kill of VREfm” value in data set [4] (8 μg/mL (2× MIC of 15e)) is given as not above 1 h. Also, the “regrowth of VREfm in time-kill assay” value in data set [4] (setting [8]) is “remained undetectable”. Further, the “regrowth of VREfm in time-kill assay” value in data set [4] (exposure to 8 μg/mL) was “no rebounding growth observed”. Moreover, the “fold loss in activity against E. faecium” value in the data set with VREfm [1] was 2 fold. Moreover, the “concentration leading to substantial levels of haemolysis” value with human erythrocytes [7] is not below 64 µg/mL. Moreover, in data set [6], the “time to 100% kill of C. difficile” value is reported as not above 3 h. In addition, in data set [2], the AUC(0-inf) was determined as 0.9 ± 0.22 µM·h, the Cmax came out at 160 ± 38 nM, the Tmax was 2.5 h and the half-life is 2 ± 0.3 h. In addition, in data set [2], the “% dose in urine (0–48 h)” value is 0.08 ± 0.03%.
Regarding `O=C(O)CCc1ccc(Oc2ccc(-c3noc(-c4ccc(O)cc4)n3)cc2)cc1` [9g, 3-(4-(4-(5-(4-Hydroxyphenyl)-1,2,4-oxadiazol-3-yl)phenoxy)phenyl)propanoic Acid], the “fold loss in potency against C. difficile” value with C. difficile (4 position versus same substituent at 2 and 3 positions / analogue 1) came out at 4 fold.
Turning to `CC(C)NCC(O)COc1cccc2ccccc12` (centres unmarked) [propranolol], in the data set “Caco-2 cell permeability”, the apical-to-basolateral permeability (Papp A→B) at 120 min was 42 ± 2.5 ×10⁻⁶ cm/s.
Take `CN[C@H](CC(C)C)C(=O)N[C@H]1C(=O)N[C@@H](CC(N)=O)C(=O)N[C@H]2C(=O)N[C@H]3C(=O)N[C@H](C(=O)N[C@H](C(=O)O)c4cc(O)cc(O)c4-c4cc3ccc4O)[C@H](O)c3ccc(c(Cl)c3)Oc3cc2cc(c3O[C@@H]2O[C@H](CO)[C@@H](O)[C@H](O)[C@H]2O[C@H]2C[C@](C)(N)[C@H](O)[C@H](C)O2)Oc2ccc(cc2Cl)[C@H]1O` [Vancomycin, vancomycin, reference compound]: the “C. difficile MIC” value in the data set on C. difficile (broth microdilution, 48 h anaerobic, biological triplicate) was found to be 2 µg/mL. In data set [6] (C. difficile EDN0008, 1 at ≥2 × MIC (12–48 μg/mL), vancomycin 8 μg/mL), the “killing activity in time-kill assay” value is given as “bacteriostatic activity”.
